Measurements reported in ChEMBL document CHEMBL4152390, “Discovery of the First-in-Class Dual Histone Deacetylase-Proteasome Inhibitor” (J Med Chem, 2018).
Activity calls are given as the source filed them. No cut-off for these calls is given here.

Tests used:
[1] = molecular target: T1, Protein deacetylase HDAC6 (Homo sapiens, UniProt Q9UBN7); assay: Inhibition of N-terminal GST-tagged recombinant human HDAC6 expressed in baculovirus infected insect cells using RHKK(Ac)AMC as substrate by fluorescence-based assay
T1 sequence (Q9UBN7 whole entry): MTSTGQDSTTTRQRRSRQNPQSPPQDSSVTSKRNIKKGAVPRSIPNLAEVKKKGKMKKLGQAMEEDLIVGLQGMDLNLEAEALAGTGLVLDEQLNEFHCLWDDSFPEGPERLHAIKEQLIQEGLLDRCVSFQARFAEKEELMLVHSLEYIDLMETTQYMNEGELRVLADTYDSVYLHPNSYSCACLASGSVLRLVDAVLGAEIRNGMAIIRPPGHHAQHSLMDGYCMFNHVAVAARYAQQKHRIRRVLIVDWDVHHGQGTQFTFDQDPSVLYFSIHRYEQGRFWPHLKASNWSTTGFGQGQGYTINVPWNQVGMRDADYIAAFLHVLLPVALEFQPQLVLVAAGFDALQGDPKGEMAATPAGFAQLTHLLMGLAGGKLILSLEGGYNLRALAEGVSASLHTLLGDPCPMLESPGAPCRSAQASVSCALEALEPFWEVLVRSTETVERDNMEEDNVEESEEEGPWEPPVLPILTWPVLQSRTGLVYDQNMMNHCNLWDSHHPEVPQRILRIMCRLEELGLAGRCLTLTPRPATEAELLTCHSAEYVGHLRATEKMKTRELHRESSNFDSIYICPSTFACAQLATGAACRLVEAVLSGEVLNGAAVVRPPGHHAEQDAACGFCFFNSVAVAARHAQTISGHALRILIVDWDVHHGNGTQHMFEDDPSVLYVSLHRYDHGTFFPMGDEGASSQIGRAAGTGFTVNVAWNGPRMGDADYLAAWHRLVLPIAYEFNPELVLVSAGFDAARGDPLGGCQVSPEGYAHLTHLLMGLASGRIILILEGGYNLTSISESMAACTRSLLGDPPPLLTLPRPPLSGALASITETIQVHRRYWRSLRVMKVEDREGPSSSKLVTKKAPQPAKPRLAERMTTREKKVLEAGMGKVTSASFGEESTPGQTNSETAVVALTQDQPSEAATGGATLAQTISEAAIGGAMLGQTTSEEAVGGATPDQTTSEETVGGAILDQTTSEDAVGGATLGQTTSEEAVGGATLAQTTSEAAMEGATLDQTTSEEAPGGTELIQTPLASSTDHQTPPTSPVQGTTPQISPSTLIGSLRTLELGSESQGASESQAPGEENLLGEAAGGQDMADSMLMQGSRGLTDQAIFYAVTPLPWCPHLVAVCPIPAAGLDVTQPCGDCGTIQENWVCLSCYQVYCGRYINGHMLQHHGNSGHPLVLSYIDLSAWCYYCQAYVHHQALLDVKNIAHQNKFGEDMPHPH

[2] = tested on: SEM cells; assay: Induction of early differentiation of human SEM cells assessed as increase in CD14 expression at IC50 to 2 times IC50 after 72 hrs by FACS analysis; assay type: functional, cell-based
Summary of the method: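 Surface CD11b and CD14 measured by FACS using fluorochrome-coupled monoclonal antibodies with matched isotype controls, after treatment in liquid medium.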

[3] = molecular target: Proteasome Macropain subunit (Homo sapiens) (UniProt P49721); assay: Inhibition of trypsin-like activity of 20S proteasome in human HL60 cells at 4 nM to 25 uM using Z-LRR-aminoluciferin as substrate after 2 hrs by proteasome-Glo assay; assay type: cell-based
Chain of Proteasome Macropain subunit (Homo sapiens) (P49721 whole entry): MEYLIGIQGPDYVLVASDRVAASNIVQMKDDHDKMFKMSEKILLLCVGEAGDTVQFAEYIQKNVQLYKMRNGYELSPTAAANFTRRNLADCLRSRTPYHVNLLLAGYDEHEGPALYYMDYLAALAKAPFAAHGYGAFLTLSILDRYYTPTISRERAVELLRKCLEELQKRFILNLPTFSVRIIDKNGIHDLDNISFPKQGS

[4] = molecular target: T2, Protein deacetylase HDAC6 (Homo sapiens) (UniProt Q9UBN7); assay: Inhibition of HDAC6 in human SEM cells assessed as increase in acetyl-alpha tubulin expression at 0.1 to 10 uM after 24 hrs by immunoblot assay; assay type: cell-based
T2 sequence (whole entry): T1 sequence (Q9UBN7 whole entry)
Summary of the method: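 Cells exposed for 24 h at indicated concentrations; lysates immunoblotted for acetyl-α-tubulin, acetyl-histone H3, PARP, with GAPDH as loading control.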

[5] = tested on: SEM cells; assay: Cell cycle arrest in human SEM cells assessed as reduction in cell levels at G2/M phase at IC50 to 2 times IC50 after 48 hrs by propidium iodide staining-based FACS analysis; assay type: functional
[6] = molecular target: T3, Proteasome component C5 (Homo sapiens) (UniProt P20618); assay: Inhibition of caspase-like activity of 20S proteasome in human HL60 cells at 4 nM to 25 uM using Z-nLPnLD-aminoluciferin as substrate after 2 hrs by proteasome-Glo assay; assay type: cell-based
T3 sequence (whole entry): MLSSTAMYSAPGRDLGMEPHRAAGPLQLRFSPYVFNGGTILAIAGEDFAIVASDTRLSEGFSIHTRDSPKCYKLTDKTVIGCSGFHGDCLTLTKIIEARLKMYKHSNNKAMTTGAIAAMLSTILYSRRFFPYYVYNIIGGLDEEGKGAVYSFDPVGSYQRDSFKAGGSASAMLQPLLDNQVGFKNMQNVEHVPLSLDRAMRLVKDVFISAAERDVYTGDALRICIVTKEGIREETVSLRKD

[7] = tested on: SEM cells; assay: Inhibition of HDAC6/chymotrypsin-like activity of 20S proteasome in human SEM cells assessed as increase in Grp94 protein expression at 0.1 to 10 uM after 18 hrs by Western blot assay; assay type: cell-based
Summary of the method: (§1)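 Cells treated 18 h at indicated concentrations; lysates analysed by western blot for heat shock (Grp94, HSP70, HSP40, HSP27), UPR (BIP, ATF4, ATF6, pJNK) and autophagy (LC3B, p62) proteins.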

[8] = tested on: SEM cells; assay: Inhibition of HDAC6/chymotrypsin-like activity of 20S proteasome in human SEM cells assessed as increase in HSP27 protein expression at 0.1 to 10 uM after 18 hrs by Western blot assay; assay type: cell-based; summary of the method: as §1
[9] = tested on: SEM cells; assay: Inhibition of HDAC6/chymotrypsin-like activity of 20S proteasome in human SEM cells assessed as decrease in aggresome accumulation at IC50 to 2 times IC50 after 18 hrs by FACS analysis; assay type: cell-based
Summary of the method: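 Cells treated 18 h, then stained with a proteostat aggresome dye plus DNA stain. Imaged by fluorescence microscopy (63X objective) or analysed by FACS, with aggresome propensity factor from relative mean fluorescence intensity.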

[10] = tested on: SEM cells; assay: Induction of apoptosis in human SEM cells assessed as increase in caspase 3/7 activity at IC50 after 48 hrs by glo assay relative to control; assay type: functional
Summary of the method: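 Cells treated at IC50 or 2x IC50 for 48 h; caspase-3/7 activity read by luminescence after cleavage of a DEVD-containing luminogenic substrate.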

[11] = tested on: SEM cells; assay: Reduction of colony forming capacity of human SEM cells at IC50 to 2 times IC50 after 48 hrs; assay type: functional, cell-based
Summary of the method: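 SEM cells pretreated in liquid medium (methods: 24 h; legend: 48 h), then plated in semisolid methylcellulose-based medium containing compound or control; colonies counted after 14 days.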

IC50 [1]: 270 nM
inhibition [3]: inactive
inhibition [4]: Active
inhibition [6]: inactive
SMILES: C[C@H](NC(=O)[C@H](CC(=O)NCC(C)(C)C)NC(=O)c1ccc(C(=O)NO)cc1)C(=O)NCc1ccccc1
Activity [2]: Active
Activity [5]: Active
inhibition [7]: Active
inhibition [8]: Active
inhibition [9]: Active
fold change (FC) [10]: 6
Activity [11]: Active
